Source: PubChem BioAssay
This is a sample that favours compounds with a hit; in the whole collection about 2.2% have one here.
FLuc inh counter – Photinus pyralis luciferase inhibition counter-screen; ATPLite firefly luciferase biochemical luminescence, 10 min; inhibition, % at 10 µM; 200,000 tested, 1.5% active;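 active = inhibition above about 50% when tested at 10 µM, limit read from the data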
APP 5'UTR act – APP 5'UTR luciferase reporter activation | SH-SY5Y APP 5'UTR luciferase reporter, luminescence; zero percent = DMSO vehicle wells | activation, % at 2 µM | 190,000 tested, 1% active | AID 1276;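 active = activation above a set limit, based on mean plus 3 SD of controls, cut at about 140% in these data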
PPC-1+TRAIL kill – kills PPC-1 cancer cells in the presence of TRAIL | AID 1443 | cell killing (% activity), % at 4 µM or 5 µM | PPC-1 cells + TRAIL, ATPLite viability luminescence | 220,000 tested, 0.41% active;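 active = cell killing above 50% in the first pass at 4 µM, then a duplicate retest at 5 µM averaging 50% or more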
NF-kB expr up – NF-kB expression increase, human neuronal cells | NF-kB reporter expression; active compounds read high | fold change at 12.5 µM | 190,000 tested, 1.6% active | AID 1239; in the data active = fold change above about 3.3
TRAIL sens C8 – caspase-8 TRAIL sensitization; NB7+C8 cells + TRAIL, ATPlite viability luminescence; inhibition (viability loss, TRAIL sensitization), % at 10 µM; 360,000 tested, 1% active;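 active = compounds causing at least 50% loss of cell viability in the single-dose screen, relative to plate controls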
FLuc stim CS – affects firefly luciferase, flagging false hits in luciferase stimulation screens; P08659; ATPlite luciferase biochemical, luminescence, 10 min; 0 = ATP-free wells, 1 = DMSO control; activation factor at 10 µM; 200,000 tested, under 10 active; AID 1027;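 active = luciferase activation factor, scaled between plate controls, of at least 2 with compound at 10 µM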
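Material: Luciferase/luciferin reagent mix; Doses: test compounds dosed from 2 mM stocks in 100% DMSO; Schedule: 10 min incubation after luciferase reagent addition, room temperature; Measured by: luminescence from luciferase reaction; Read-out: luminescence gain marking luciferase activators.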
A number is an active result; . = inactive; / = no result given.

SMILES	FLuc inh counter	APP 5'UTR act	PPC-1+TRAIL kill	NF-kB expr up	TRAIL sens C8	FLuc stim CS
Cc1coc2c1C(=O)C(=O)c1c-2ccc2c1CCCC2(C)C	.	.	.	.	.	.
CCOC(=O)c1c(-c2ccc(OC)cc2)oc2c1C(OC(C)=O)CCC2 (centres undefined)	/	/	/	/	.	/
Cc1ccc2nc(N(CCCN(C)C)C(=O)c3ccc(S(=O)(=O)N4CCc5ccccc5C4)cc3)sc2c1	/	/	/	/	77	/
C=CCn1c(C)cc(C2=NNC(=NCc3ccccc3)SC2)c1C	.	138.8	.	.	.	.
Nc1ccc(C(=O)Nc2ccccc2C(=O)O)cc1	54	.	.	.	.	.
CC1OC2CC(=O)OC2C2=C1C(=O)c1c(O)cccc1C2=O (centres undefined)	/	/	/	/	93.7	/
CS(=O)(=O)c1ccc(Sc2nc3ccccc3[nH]2)c([N+](=O)[O-])c1	.	.	.	.	.	.
O=C(CN1CCCCC1)Nc1ccc(S(=O)(=O)NC2CCCCC2)cc1	.	.	.	.	.	.
Cc1cccc(/C(N)=N/OC(=O)C23CC4CC(CC(C4)C2)C3)c1	62	.	.	.	.	.
O=C(c1ccc(Cl)s1)N1CCc2ccccc21	.	.	.	.	.	.
COC(=O)N1CCCCC1c1cc(C(=O)NCc2ccc(Cl)c(Cl)c2)no1 (centres undefined)	/	/	/	/	.	/
Oc1c(CN2CCCCC2)cc(COCc2ccccc2)c2cccnc12	.	.	.	3.8	56	.
CCOC(=O)CC(=O)CSc1ncnc2c1cnn2-c1ccccc1	.	.	.	3.8	.	.
Cc1ccc(C(=O)Nc2cccc3ccccc23)cc1	/	/	/	/	.	/
COc1cc(/C=C/C(=O)OCN2C(=O)c3ccccc3C2=O)ccc1OC(F)F	/	/	/	/	.	/
O=C(Nc1nncs1)c1cc2c(s1)CCC2	62.7	.	.	.	.	.
Cc1ccc(NC(=O)c2cnccn2)c(Br)c1	/	/	/	/	.	/
Cc1ccccc1/C(N)=N/OC(=O)/C=C/c1ccccc1	56	.	.	3.9	94	.
O=C(/C=C/c1cccc(F)c1)Nc1nccs1	.	.	.	3.59	.	.
CCOC(=O)Cc1csc(NC(=O)/C=C/c2ccc(Cl)cc2)n1	/	/	.	/	55	/
CC(=O)c1cccc(NC(=O)c2cc(-c3ccco3)on2)c1	/	/	/	/	.	/
O=C1C=C(c2ccccc2Oc2ccccc2)C[C@@H](c2ccc(F)cc2)C1	/	/	/	/	.	/
Cc1cccc(C)c1NC(=O)C(c1ccncc1)N1CCN(CCN(C)C)CC1 (centres undefined)	/	/	/	/	.	/
N/C(=N\OC(=O)c1ccc(Br)o1)c1ccccn1	78	149	.	3.7	.	.
CO[C@@H]1CN(C)C(=O)c2cc(NS(=O)(=O)c3ccc(C)cc3)ccc2OC[C@H](C)N(Cc2nccs2)C[C@H]1C	/	/	/	/	.	/
SMILES	FLuc inh counter	APP 5'UTR act	PPC-1+TRAIL kill	NF-kB expr up	TRAIL sens C8	FLuc stim CS
CC(C)(C)OC(=O)N/N=C/c1cccc([N+](=O)[O-])c1	79	.	.	3.9	.	.
COc1ccc(C(=O)O/N=C(/c2cccs2)C(C)(C)C)cc1	/	/	.	/	.	/
CC[C@]12c3[nH]c4ccc(Cl)cc4c3CCN1C(=O)[C@@H](CC(=O)NCc1cccc(C(F)(F)F)c1)C[C@@H]2C(=O)N1CCN(C(=O)c2ccco2)CC1	/	/	/	/	61.4	/
Cc1ccc(C(=O)O/N=C(\N)c2ccccn2)cc1	/	/	/	/	95	/
Cc1ccc(S(=O)(=O)N2C[C@H]3C(=O)C[C@@H](c4ccccc4)N(S(C)(=O)=O)[C@H]3C[C@H]2c2ccccc2)cc1	/	/	/	/	.	/
CC(=O)Nc1cccc(/C(C)=N/NC(=O)c2cccc(S(=O)(=O)N3CCCC3)c2)c1	/	/	/	/	.	/
COc1ccc(NC(=O)c2cccc3c2C(=O)c2ccc(-c4ccc(F)cc4OCc4ccccc4)cc2S3(=O)=O)cc1	/	/	/	/	59	/
C/C(=N\NC(=O)c1ccc2ccccc2c1)c1cccs1	/	/	/	/	55	/
CCN(CC)C(=O)C1=C(C)N(CCCN2CCCC2=O)C(=O)C(CC(=O)NCCCCc2ccccc2)C1 (centres undefined)	/	/	/	/	.	/
c1ccc2c(NCCc3c[nH]c4ccccc34)c3ccccc3nc2c1	/	/	/	/	75	/
OCCOCCNc1ncnc2c1cnn2-c1ccc(Cl)cc1	.	139.9	/	4.61	.	.
O=C(Nc1ccc2c(c1)OCO2)c1csc([C@H]2C[C@H](O)[C@@H](CO)O2)n1	/	/	/	/	.	/
